≈ marks a conversion by molar mass, not a printed value.
Key:
[1] = Mean oral bioavailability in Swiss albino male mice at […] per compound (administered in a mixture of 5 compounds to 3 mice) assessed by LCMS/MS.; also: dose 2.5 mg/kg; assay type: ADME, organism-based; conditions: male, Swiss albino, mouse, in vivo, read-out: Bioavailability
[2] = Mean AUC inf in Swiss albino male mice at 1 mg/kg per compound (administered iv in a mixture of 5 compounds to 3 mice) assessed by LCMS/MS.; assay type: ADME, organism-based; conditions: male, Swiss albino, mouse, in vivo
Procedure, shortened: (§1)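 Male Swiss albino mice (~30 g), 3 per experiment, mostly dosed as mixtures of 5 compounds iv via the lateral tail vein. Vehicle: 10% DMSO/90% 50 mM Na2HPO4 with 0.5% Tween-80. Blood sampled at 5, 15, 30 min and 1, 2, 4, 8, 24 h. Plasma stored at −20 °C and quantified by LC-MS after acetonitrile precipitation.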

[3] = Mean observed clearance in Swiss albino male mice at 1 mg/kg per compound (administered iv in a mixture of 5 compounds to 3 mice) assessed by LCMS/MS.; assay type: ADME, organism-based; conditions: male, Swiss albino, mouse, in vivo, read-out: Clearance (converted); procedure, shortened: as §1
[4] = Mean volume of distribution at steady state in Swiss albino male mice at 1 mg/kg per compound (administered iv in a mixture of 5 compounds to 3 mice) assessed by LCMS/MS.; assay type: ADME, organism-based; conditions: mouse, in vivo, read-out: Volume
Procedure, shortened: (§2)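 Male Swiss albino mice (~30 g), 3 per experiment, mostly dosed as mixtures of 5 compounds iv via the lateral tail vein. Vehicle: 10% DMSO/90% 50 mM Na2HPO4 with 0.5% Tween-80. Plasma stored at −20 °C and quantified by LC-MS after acetonitrile precipitation.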

[5] = Mean plasma concentration at 24h in Swiss albino male mice at […] per compound (administered orally in a mixture of 5 compounds to 3 mice) assessed by LCMS/MS.; assay type: ADME, organism-based; conditions: mouse, po
[6] = Mean plasma concentration at 4h in Swiss albino male mice at […] per compound (administered orally in a mixture of 5 compounds to 3 mice) assessed by LCMS/MS.; assay type: ADME, organism-based; conditions: mouse, po
[7] = Mean time to peak plasma concentration in Swiss albino male mice at […] per compound (administered orally in a mixture of 5 compounds to 3 mice) assessed by LCMS/MS.; assay type: ADME, organism-based; conditions: mouse, po
[8] = Percentage of parent compound remaining after incubation for 90 minutes with cyropreserved mouse hepatocytes at a concentration of 1uM compound and […], determined by LCMS; assay type: ADME, tissue-based, Hepatocyte; conditions: cryopreserved mouse hepatocytes, read-out: Stability
Procedure, shortened: (§3)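 Compound was incubated at 1 µM final (2 µM working solution mixed 1:1 with hepatocyte suspension) in supplemented KHB pH 7.4. Conditions: 37 °C, 5% CO2, gentle mixing, duplicates. Reaction quenched with ice-cold acetonitrile containing standard; analysed by LC-MS/MS. % remaining = AUC at t / AUC at T0.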

[9] = Solubility at 25 degC of compound (diluted from DMSO) in PBS at pH 7.4 determined after 24h (1h sonication, 22h shaking, 1h sonication) by LCMS/MS; assay type: physicochemical
Schistosoma mansoni [10] = assay: Concentration required to kill 50% of 42 day old worms 5 days after drug treatment.; assay type: functional, organism-based; conditions: Puerto Rican, 120 h
Procedure, shortened: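 Adult S. mansoni were perfused from CD1 mice 6 weeks post-infection and washed. They were cultured 3 pairs per well in 1 mL DMEM with 2 mM glutamine, penicillin/streptomycin and 10% FCS […] at 37 °C, 5% CO2. Viability of individual worms was scored on day 5 (120 h).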

Schistosoma mansoni [11] = assay: Concentration required to kill 50% of 21 day old worms 5 days after drug treatment.; assay type: functional, organism-based; conditions: Puerto Rican, 120 h
Procedure, shortened: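 Juvenile S. mansoni (Puerto Rican strain) were perfused from CD1 mice 3 weeks post-infection and washed. They were cultured 6–8 per well in 200 µL DMEM with 2 mM glutamine, penicillin/streptomycin and 10% FCS at 37 °C, 5% CO2. Viability of individual worms was scored on day 5 after dosing (120 h).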

[12] = Concentration of drug in plasma at 24h following oral drug adminstration at given dose. Determined by LCMS/MS; assay type: ADME, organism-based; conditions: CD1, mouse
Procedure, shortened: (§4)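 Plasma sampled from the mice of the efficacy experiments, each animal sampled once: one animal per group at 1, 4 and 8 h, two per group at 24 h. Plasma prepared by acetonitrile protein precipitation and analysed by LC-MS against a 10-point calibration line spiked in blank matrix, with QCs at three or more levels.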

[13] = Concentration of drug in plasma at 4h following oral drug adminstration at given dose. Determined by LCMS/MS; assay type: ADME, organism-based; conditions: CD1, mouse; procedure, shortened: as §4
Schistosoma mansoni [14] = assay: Percentage of worms remaining following treatment of female CD1 mice infected with S. mansoni worms (21 day old - juvenile or 42 day old - adult) with compound by oral gavage. Worms were recovered by portal perfusion with citrate saline 8-14 days post treatment and counted. Percentages are from a mean of 5 or 6 animals.; assay type: functional, Mus musculus; design: concentration or dose not given beside the values
Procedure, shortened: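 Female CD1 mice were infected subcutaneously with 150 cercariae and treated at day 21 (juvenile) or day 42 (adult). Single oral gavage, or two doses 12 h apart, given in 7% Tween-80/3% ethanol/water (sonicated) or in 1:19 DMSO:corn oil. Controls received vehicle only. Worm recoveries are group means, n = 5–6.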

[15] = Concentration required to kill 50% HepG2 cells as detected by MTT staining; assay type: toxicity, cell-based; conditions: homo sapiens, read-out: TC50 (the source's name)
[16] = Mean half-life in Swiss albino male mice at 1 mg/kg per compound (administered iv in a mixture of 5 compounds to 3 mice) assessed by LCMS/MS.; assay type: ADME, organism-based; conditions: mouse, in vivo; procedure, shortened: as §2
[17] = Partition coefficient of compound between n-octanol and PBS (pH7.4); assay type: physicochemical; conditions: octanol/water, pH 7.4
Procedure, shortened: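 Shake-flask method using octanol and PBS pH 7.4, each pre-saturated with the other. Compound was shaken 2 h at 850 rpm, 25 °C, then the phases were separated by centrifugation and both layers diluted and analysed by LC-MS/MS. LogD = log(octanol AUC × relative dilution / buffer AUC).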

[18] = Percentage of parent compound remaining after incubation for 30 minutes with cyropreserved mouse hepatocytes at a concentration of 1uM compound and […], determined by LCMS; assay type: ADME, tissue-based, Hepatocyte; conditions: cryopreserved mouse hepatocytes, read-out: Stability; procedure, shortened: as §3
[19] = Plasma protein binding determined at 10uM by LC-MS/MS.; conditions: mouse
[20] = Percentage of parent compound remaining after incubation for 30 minutes with cyropreserved human hepatocytes at a concentration of 1uM compound and 1 million cells/uL, determined by LCMS/MS; assay type: ADME, tissue-based, Hepatocyte; conditions: cryopreserved human hepatocytes, read-out: Stability; procedure, shortened: as §3
[21] = Plasma protein binding determined at 10uM by LC-MS/MS.; assay type: ADME, cell-free
Procedure, shortened: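 Equilibrium dialysis of plasma spiked at 10 µM (0.1% DMSO) against PBS pH 7.4, 6 h at 37 °C, duplicates. Both chambers analysed by LC-MS/MS after acetonitrile precipitation. % free = buffer/plasma area ratio; recovery also calculated.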

[22] = Plasma protein binding determined at 1uM by LC-MS/MS.; assay type: ADME, cell-free
[23] = Concentration required to kill 50% MRC-5 cells as detected by Alamar blue staining; assay type: toxicity, cell-based, MRC5; conditions: homo sapiens, read-out: TC50 (the source's name)
Schistosoma haematobium = assay: Concentration required to kill 50% of 84 day old worms 5 days after drug treatment.; assay type: functional, organism-based; conditions: Egyptian, 120 h

SMILES	bioavailability [1]	AUC(0-inf) [2]	clearance [3]	Vd [4]	concentration at 24 h [5]	concentration at 4 h [6]	Tmax [7]	solubility kinetic at 24 h [9]	EC50 (Schistosoma mansoni [10])	EC50 (Schistosoma mansoni [11])	CC50 [15]	half-life [16]	Lipophilicity [17]	remaining at 0.5 h, 1 µM [18]	Binding [19]	remaining at 0.5 h, 1 µM [20]	Binding ([21]; mouse)	other results
CCc1nc2cnc(-c3ccc(F)c(C(F)(F)F)c3)cn2c1-c1ccc2[nH]ncc2c1F	82.7%	2080 ng·h/mL	4.02 mL/min/kg	1.37 L/kg	21.4 ng/mL	676 ng/mL	120 min	1.83 µM (≈ 0.811 µg/mL)	45 nM	87 nM	13.1 µM	–	–	–	–	–	–	remaining at 1.5 h, 1 µM [8]: 85%; concentration at 24 h [12]: 50.5 ng/mL; concentration at 4 h [13]: 705 ng/mL; Efficacy (Schistosoma mansoni [14]): 89.6%
COc1ccc(-c2c(C(C)C)nc3cnc(-c4ccnc(N(C)C)c4)cn23)cc1O	6.57%	48.3 ng·h/mL	173 mL/min/kg	2.98 L/kg	0.1 ng/mL	1.11 ng/mL	15 min	0.467 µM (≈ 0.188 µg/mL)	–	< 939 nM	–	19.9 min	4.33 =	31.9%	98.4537%	–	–	–
Fc1ccc(-c2cn3c(-c4ccc5[nH]ncc5c4F)c(C4CC4)nc3cn2)cc1C(F)(F)F	95.8%	2450 ng·h/mL	3.43 mL/min/kg	4.37 L/kg	176 ng/mL	376 ng/mL	60 min	1.42 µM (≈ 0.647 µg/mL)	50.7 nM	36.1 nM	16.1 µM	972 min	4.7 =	81.9%	–	95.2%	100%	Binding ([21]; human): 100%; remaining at 1.5 h, 1 µM [8]: 79.5%; concentration at 24 h [12]: 60.4 ng/mL; concentration at 4 h [13]: 75 ng/mL; Efficacy (Schistosoma mansoni [14]): 88%
COc1ccc(-c2c(C(C)C)nc3cnc(-c4ccc(F)c(C(F)(F)F)c4)cn23)cc1O	8.28%	143 ng·h/mL	58.8 mL/min/kg	3.75 L/kg	0.1 ng/mL	5.08 ng/mL	15 min	2.5 µM (≈ 1.11 µg/mL)	< 48.8 nM	177 nM	–	96 min	5.7 =	54.5%	99.9485%	–	–	–
Oc1ccc(-c2cnc3cnc(-c4cccc(C(F)(F)F)c4)cn23)c(F)c1	–	49.9 ng·h/mL	168 mL/min/kg	1.33 L/kg	0.1 ng/mL	0.1 ng/mL	15 min	2 µM (≈ 0.747 µg/mL)	2320 nM	2120 nM	–	10.3 min	4.95 =	32.9%	–	31%	–	Binding ([22]; human): 99.88%; Binding ([22]; mouse): 99.76%; CC50 [23]: > 38.3 µM
Oc1cc(F)c(-c2c(C3CC3)nc3cnc(-c4ccc(F)c(C(F)(F)F)c4)cn23)c(F)c1	69.6%	3800 ng·h/mL	2.25 mL/min/kg	1.94 L/kg	151 ng/mL	680 ng/mL	15 min	–	44.3 nM	33.7 nM	8.9 µM	–	4.34 =	83.8%	–	42.1%	99.975%	Binding ([21]; human): 100%; remaining at 1.5 h, 1 µM [8]: 53%; concentration at 24 h [12]: 460 ng/mL; concentration at 4 h [13]: 1040 ng/mL; Efficacy (Schistosoma mansoni [14]): 75%
COc1ccc(-c2c(C)nc3ccc(-c4cccc(C(F)(F)F)c4)cn23)cc1O	1.48%	53.1 ng·h/mL	158 mL/min/kg	3.65 L/kg	0.1 ng/mL	0.1 ng/mL	15 min	1.95 µM (≈ 0.777 µg/mL)	–	< 684 nM	–	–	4.92 =	43%	99.8676%	–	–	–
CCc1nc2cnc(-c3cccc(C(F)(F)F)c3)cn2c1-c1ccc(O)cc1F	7.35%	144 ng·h/mL	58.2 mL/min/kg	2.17 L/kg	0.1 ng/mL	4.15 ng/mL	15 min	17.5 µM (≈ 7.02 µg/mL)	< 140 nM	85.9 nM	18.7 µM	33.6 min	3.76 =	39%	–	–	99.87%	EC50 (Schistosoma haematobium): 151 nM; CC50 [23]: 17.5 µM
COc1cc(-c2c(C(C)C)nc3cnc(-c4cccc(C(F)(F)F)c4)cn23)cc2cn[nH]c12	84.8%	490 ng·h/mL	17 mL/min/kg	6.81 L/kg	10.5 ng/mL	130 ng/mL	30 min	0.643 µM (≈ 0.29 µg/mL)	428 nM	527 nM	–	446 min	5.49 =	68%	–	–	99.95%	Binding ([22]; mouse): 100%; EC50 (Schistosoma haematobium): 149 nM
COc1ccc(-c2c(C3CC3)nc3cnc(-c4cccc(C(F)(F)F)c4)cn23)cc1O	3.64%	77.9 ng·h/mL	108 mL/min/kg	4.58 L/kg	0.1 ng/mL	1.88 ng/mL	15 min	1.2 µM (≈ 0.51 µg/mL)	71.5 nM	62.5 nM	–	62.4 min	4.62 =	41.3%	99.9319%	–	–	–
Cc1nc2cnc(-c3ccc(F)c(C(F)(F)F)c3)cn2c1-c1c(F)cc(O)cc1F	88.5%	844 ng·h/mL	10.2 mL/min/kg	2.91 L/kg	9.8 ng/mL	289 ng/mL	15 min	1.11 µM (≈ 0.47 µg/mL)	118 nM	124 nM	7.56 µM	216 min	5.37 =	53.6%	–	34.3%	99.865%	Binding ([21]; human): 99.9645%; Binding ([22]; mouse): 99.8779%; EC50 (Schistosoma haematobium): 41.5 nM

— ChEMBL document CHEMBL4651341, “The discovery of a novel series of compounds with single-dose efficacy against juvenile and adult Schistosoma species” (PLoS Negl Trop Dis, 2021)
